# “And” between values parts separate entries of the source, which are not always exact repeats. Equal entries are not always repeated.
# Assays:
# Assay type in all cases: toxicity, cell-based
# [1] = test system: HEK-293T; test: Multiplex assay against HEK293T; conditions: human
# In short: (§1)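 On a CQ1 microscope at 37°C and 5% CO2, live cells were imaged after compound addition. They had been stained at seeding with Hoechst33342, BioTracker Green Microtubule Cytoskeleton Dye, MitoTracker Red and Annexin V Alexa Fluor 680. CellPathfinder machine-learning gating assigned cells to Hoechst high-intensity objects or normal cells, normal cells to healthy, pyknosed or fragmented nuclei, and pyknosed cells to mitotic or apoptotic. Tubulin, mitochondrial-mass and membrane-permeability phenotypes are per cents of healthy-nucleus cells.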
# [2] = test system: Fibroblast; test: Multiplex assay against human fibroblast; in short: as §1
# [3] = test system: U2OS; test: Multiplex assay against U2OS; conditions: human; in short: as §1
# [4] = 12 h, 1 µM, compound concentration 1 uM
# [5] = 12 h, 10 µM, compound concentration 10 uM
# [6] = 24 h, 1 µM, compound concentration 1 uM
# [7] = 24 h, 10 µM, compound concentration 10 uM
# [8] = 48 h, 1 µM, compound concentration 1 uM
# [9] = 48 h, 10 µM, compound concentration 10 uM
smiles,measurement,setting,value
CC(C)COc1ccc(CNC(=O)N(Cc2ccc(F)cc2)C2CCN(C)CC2)cc1 [PIMAVANSERIN],Population Apoptotic (%),[1]; [4],39% and 54%
same,Population Fragmented Nuclei (%),[1]; [4],5% and 7%
same,Population Healthy Nuclei (%),[1]; [4],82% and 74%
same,Population Hoechst High Intensity Objects (%),[1]; [4],6% and 11%
same,Population Membrane Permeable-Phenotype (%),[1]; [4],0%
same,Population Mitochondria Different-Phenotype (%),[1]; [4],50% and 68%
same,Population Mitotic Cells (%),[1]; [4],60% and 46%
same,Population Normal (%),[1]; [4],93% and 88%
same,Population Pyknosed Nuclei (%),[1]; [4],11% and 18%
same,Population Tubulin-Different-Phenotype (%),[1]; [4],49% and 35%
same,Total Cell Count,[1]; [4],430 and 311
same,Population Apoptotic (%),[1]; [5],62% and 79%
same,Population Fragmented Nuclei (%),[1]; [5],10% and 7%
same,Population Healthy Nuclei (%),[1]; [5],60% and 64%
same,Population Hoechst High Intensity Objects (%),[1]; [5],19% and 25%
same,Population Membrane Permeable-Phenotype (%),[1]; [5],0%
same,Population Mitochondria Different-Phenotype (%),[1]; [5],89% and 87%
same,Population Mitotic Cells (%),[1]; [5],37% and 20%
same,Population Normal (%),[1]; [5],80% and 74%
same,Population Pyknosed Nuclei (%),[1]; [5],28% and 27%
same,Population Tubulin-Different-Phenotype (%),[1]; [5],81% and 66%
same,Total Cell Count,[1]; [5],285 and 237
same,Population Apoptotic (%),[1]; [6],33% and 48%
same,Population Fragmented Nuclei (%),[1]; [6],9% and 4%
same,Population Healthy Nuclei (%),[1]; [6],77% and 82%
same,Population Hoechst High Intensity Objects (%),[1]; [6],6% and 8%
same,Population Membrane Permeable-Phenotype (%),[1]; [6],2% and 0%
same,Population Mitochondria Different-Phenotype (%),[1]; [6],42% and 55%
same,Population Mitotic Cells (%),[1]; [6],66% and 51%
same,Population Normal (%),[1]; [6],93% and 91%
same,Population Pyknosed Nuclei (%),[1]; [6],13% and 12%
same,Population Tubulin-Different-Phenotype (%),[1]; [6],40% and 30%
same,Total Cell Count,[1]; [6],553 and 394
same,Population Apoptotic (%),[1]; [7],81% and 84%
same,Population Fragmented Nuclei (%),[1]; [7],10% and 12%
same,Population Healthy Nuclei (%),[1]; [7],57% and 54%
same,Population Hoechst High Intensity Objects (%),[1]; [7],27% and 34%
same,Population Membrane Permeable-Phenotype (%),[1]; [7],0%
same,Population Mitochondria Different-Phenotype (%),[1]; [7],94% and 100%
same,Population Mitotic Cells (%),[1]; [7],18% and 15%
same,Population Normal (%),[1]; [7],72% and 65%
same,Population Pyknosed Nuclei (%),[1]; [7],31% and 32%
same,Population Tubulin-Different-Phenotype (%),[1]; [7],77% and 69%
same,Total Cell Count,[1]; [7],285 and 215
same,Population Apoptotic (%),[1]; [8],27% and 48%
same,Population Fragmented Nuclei (%),[1]; [8],13% and 9%
same,Population Healthy Nuclei (%),[1]; [8],77% and 84%
same,Population Hoechst High Intensity Objects (%),[1]; [8],5%
same,Population Membrane Permeable-Phenotype (%),[1]; [8],1% and 0%
same,Population Mitochondria Different-Phenotype (%),[1]; [8],31% and 33%
same,Population Mitotic Cells (%),[1]; [8],72% and 51%
same,Population Normal (%),[1]; [8],94%
same,Population Pyknosed Nuclei (%),[1]; [8],8% and 6%
same,Population Tubulin-Different-Phenotype (%),[1]; [8],33% and 21%
same,Total Cell Count,[1]; [8],869 and 601
same,Population Apoptotic (%),[1]; [9],75% and 61%
same,Population Fragmented Nuclei (%),[1]; [9],29% and 31%
same,Population Healthy Nuclei (%),[1]; [9],30%
same,Population Hoechst High Intensity Objects (%),[1]; [9],52% and 60%
same,Population Membrane Permeable-Phenotype (%),[1]; [9],0%
same,Population Mitochondria Different-Phenotype (%),[1]; [9],88% and 92%
same,Population Mitotic Cells (%),[1]; [9],24% and 38%
same,Population Normal (%),[1]; [9],47% and 40%
same,Population Pyknosed Nuclei (%),[1]; [9],40% and 37%
same,Population Tubulin-Different-Phenotype (%),[1]; [9],58% and 64%
same,Total Cell Count,[1]; [9],235 and 205
same,Population Apoptotic (%),[2]; [4],65% and 61%
same,Population Fragmented Nuclei (%),[2]; [4],24% and 40%
same,Population Healthy Nuclei (%),[2]; [4],62% and 42%
same,Population Hoechst High Intensity Objects (%),[2]; [4],0% and 1%
same,Population Membrane Permeable-Phenotype (%),[2]; [4],0% and 7%
same,Population Mitochondria Different-Phenotype (%),[2]; [4],12% and 4%
same,Population Mitotic Cells (%),[2]; [4],34% and 38%
same,Population Normal (%),[2]; [4],100% and 98%
same,Population Pyknosed Nuclei (%),[2]; [4],12% and 16%
same,Population Tubulin-Different-Phenotype (%),[2]; [4],35% and 82%
same,Total Cell Count,[2]; [4],179 and 160
same,Population Apoptotic (%),[2]; [5],56% and 51%
same,Population Fragmented Nuclei (%),[2]; [5],18% and 31%
same,Population Healthy Nuclei (%),[2]; [5],65% and 42%
same,Population Hoechst High Intensity Objects (%),[2]; [5],1% and 4%
same,Population Membrane Permeable-Phenotype (%),[2]; [5],0% and 2%
same,Population Mitochondria Different-Phenotype (%),[2]; [5],42% and 32%
same,Population Mitotic Cells (%),[2]; [5],43% and 48%
same,Population Normal (%),[2]; [5],98% and 95%
same,Population Pyknosed Nuclei (%),[2]; [5],16% and 26%
same,Population Tubulin-Different-Phenotype (%),[2]; [5],93% and 81%
same,Total Cell Count,[2]; [5],185
same,Population Apoptotic (%),[2]; [6],60% and 52%
same,Population Fragmented Nuclei (%),[2]; [6],21% and 39%
same,Population Healthy Nuclei (%),[2]; [6],65% and 46%
same,Population Hoechst High Intensity Objects (%),[2]; [6],2%
same,Population Membrane Permeable-Phenotype (%),[2]; [6],1% and 4%
same,Population Mitochondria Different-Phenotype (%),[2]; [6],5% and 9%
same,Population Mitotic Cells (%),[2]; [6],39% and 47%
same,Population Normal (%),[2]; [6],97%
same,Population Pyknosed Nuclei (%),[2]; [6],12% and 13%
same,Population Tubulin-Different-Phenotype (%),[2]; [6],47% and 76%
same,Total Cell Count,[2]; [6],186 and 157
same,Population Apoptotic (%),[2]; [7],83% and 69%
same,Population Fragmented Nuclei (%),[2]; [7],13% and 27%
same,Population Healthy Nuclei (%),[2]; [7],67% and 50%
same,Population Hoechst High Intensity Objects (%),[2]; [7],4% and 8%
same,Population Membrane Permeable-Phenotype (%),[2]; [7],0% and 3%
same,Population Mitochondria Different-Phenotype (%),[2]; [7],41% and 38%
same,Population Mitotic Cells (%),[2]; [7],16% and 30%
same,Population Normal (%),[2]; [7],95% and 91%
same,Population Pyknosed Nuclei (%),[2]; [7],18% and 21%
same,Population Tubulin-Different-Phenotype (%),[2]; [7],92% and 96%
same,Total Cell Count,[2]; [7],170 and 167
same,Population Apoptotic (%),[2]; [8],88% and 52%
same,Population Fragmented Nuclei (%),[2]; [8],27% and 44%
same,Population Healthy Nuclei (%),[2]; [8],62% and 44%
same,Population Hoechst High Intensity Objects (%),[2]; [8],3% and 5%
same,Population Membrane Permeable-Phenotype (%),[2]; [8],1% and 4%
same,Population Mitochondria Different-Phenotype (%),[2]; [8],3% and 12%
same,Population Normal (%),[2]; [8],96% and 94%
same,Population Pyknosed Nuclei (%),[2]; [8],9% and 10%
same,Population Tubulin-Different-Phenotype (%),[2]; [8],45% and 64%
same,Total Cell Count,[2]; [8],204 and 167
same,Population Apoptotic (%),[2]; [9],92% and 75%
same,Population Fragmented Nuclei (%),[2]; [9],15% and 30%
same,Population Healthy Nuclei (%),[2]; [9],67% and 53%
same,Population Hoechst High Intensity Objects (%),[2]; [9],12% and 6%
same,Population Membrane Permeable-Phenotype (%),[2]; [9],0% and 3%
same,Population Mitochondria Different-Phenotype (%),[2]; [9],44% and 41%
same,Population Normal (%),[2]; [9],87% and 93%
same,Population Pyknosed Nuclei (%),[2]; [9],17% and 16%
same,Population Tubulin-Different-Phenotype (%),[2]; [9],91% and 92%
same,Total Cell Count,[2]; [9],163 and 159
same,Population Apoptotic (%),[3]; [4],84% and 100%
same,Population Fragmented Nuclei (%),[3]; [4],23% and 11%
same,Population Healthy Nuclei (%),[3]; [4],67% and 80%
same,Population Hoechst High Intensity Objects (%),[3]; [4],2% and 0%
same,Population Membrane Permeable-Phenotype (%),[3]; [4],6%
same,Population Mitochondria Different-Phenotype (%),[3]; [4],3% and 4%
same,Population Mitotic Cells (%),[3]; [4],16% and 0%
same,Population Normal (%),[3]; [4],97% and 99%
same,Population Pyknosed Nuclei (%),[3]; [4],9% and 7%
same,Population Tubulin-Different-Phenotype (%),[3]; [4],5% and 6%
same,Total Cell Count,[3]; [4],265 and 136
same,Population Apoptotic (%),[3]; [5],67% and 71%
same,Population Fragmented Nuclei (%),[3]; [5],23% and 18%
same,Population Healthy Nuclei (%),[3]; [5],48% and 54%
same,Population Hoechst High Intensity Objects (%),[3]; [5],5% and 4%
same,Population Membrane Permeable-Phenotype (%),[3]; [5],48% and 26%
same,Population Mitochondria Different-Phenotype (%),[3]; [5],73% and 70%
same,Population Mitotic Cells (%),[3]; [5],32% and 28%
same,Population Normal (%),[3]; [5],94% and 95%
same,Population Pyknosed Nuclei (%),[3]; [5],27% and 26%
same,Population Tubulin-Different-Phenotype (%),[3]; [5],77% and 52%
same,Total Cell Count,[3]; [5],202 and 124
same,Population Apoptotic (%),[3]; [6],92% and 78%
same,Population Fragmented Nuclei (%),[3]; [6],22% and 11%
same,Population Healthy Nuclei (%),[3]; [6],67% and 80%
same,Population Hoechst High Intensity Objects (%),[3]; [6],2% and 1%
same,Population Membrane Permeable-Phenotype (%),[3]; [6],10% and 11%
same,Population Mitochondria Different-Phenotype (%),[3]; [6],4% and 8%
same,Population Mitotic Cells (%),[3]; [6],7% and 21%
same,Population Normal (%),[3]; [6],97% and 98%
same,Population Pyknosed Nuclei (%),[3]; [6],9% and 8%
same,Population Tubulin-Different-Phenotype (%),[3]; [6],6%
same,Total Cell Count,[3]; [6],294 and 163
same,Population Apoptotic (%),[3]; [7],88% and 79%
same,Population Fragmented Nuclei (%),[3]; [7],28% and 16%
same,Population Healthy Nuclei (%),[3]; [7],40% and 50%
same,Population Hoechst High Intensity Objects (%),[3]; [7],10% and 3%
same,Population Membrane Permeable-Phenotype (%),[3]; [7],32% and 30%
same,Population Mitochondria Different-Phenotype (%),[3]; [7],67% and 75%
same,Population Mitotic Cells (%),[3]; [7],11% and 20%
same,Population Normal (%),[3]; [7],89% and 96%
same,Population Pyknosed Nuclei (%),[3]; [7],31% and 33%
same,Population Tubulin-Different-Phenotype (%),[3]; [7],49%
same,Total Cell Count,[3]; [7],214 and 135
same,Population Apoptotic (%),[3]; [8],87% and 92%
same,Population Fragmented Nuclei (%),[3]; [8],19% and 12%
same,Population Healthy Nuclei (%),[3]; [8],68% and 76%
same,Population Hoechst High Intensity Objects (%),[3]; [8],2% and 1%
same,Population Membrane Permeable-Phenotype (%),[3]; [8],6% and 5%
same,Population Mitochondria Different-Phenotype (%),[3]; [8],5%
same,Population Mitotic Cells (%),[3]; [8],12% and 7%
same,Population Normal (%),[3]; [8],97% and 98%
same,Population Pyknosed Nuclei (%),[3]; [8],12% and 11%
same,Population Tubulin-Different-Phenotype (%),[3]; [8],4% and 2%
same,Total Cell Count,[3]; [8],393 and 234
same,Population Apoptotic (%),[3]; [9],98% and 95%
same,Population Fragmented Nuclei (%),[3]; [9],38%
same,Population Healthy Nuclei (%),[3]; [9],19% and 15%
same,Population Hoechst High Intensity Objects (%),[3]; [9],13% and 8%
same,Population Membrane Permeable-Phenotype (%),[3]; [9],40% and 66%
same,Population Mitochondria Different-Phenotype (%),[3]; [9],56% and 80%
same,Population Mitotic Cells (%),[3]; [9],1% and 4%
same,Population Normal (%),[3]; [9],86% and 91%
same,Population Pyknosed Nuclei (%),[3]; [9],42% and 45%
same,Population Tubulin-Different-Phenotype (%),[3]; [9],54% and 71%
same,Total Cell Count,[3]; [9],222 and 146

# From ChEMBL document CHEMBL5724801, “EUbOPEN Chemogenomics Library - Multiplex” (2024)
